Bioassay records (PubChem)
L major viab: inhibitors of Leishmania major promastigote growth; Leishmania major promastigotes, resazurin fluorescence viability; actives 9% (n = 200,000); inhibition, % at 10 µM;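 also: promastigotes grown with compound for 44 hours at 28 °C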
GSH fluor: compound fluoresces at 488/530 nm on GSH beads | GSH beads flow cytometry, compound fluorescence 488/530 nm; stronger effect = higher value | fluorescence (KMESF) at 10 µM | actives 0.25% (n = 190,000) | AID 1776; in the data active = fluorescence above about 89;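 also: glutathione beads carrying GST-tagged Bcl family fusion proteins plus one bare bead set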
ABCG2 block: inhibitors of human ABCG2 transporter, ABCB1 counter-screen; Q9UNQ0; IgMXP3 cells, JC-1 efflux, flow cytometry; inhibition, % at 6.6 µM; actives 0.1% (n = 190,000);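 active = inhibition above 80%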
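Assay system – ABCG2 IgMXP3 and barcoded ABCB1 CCRF-Adr cell mix · Input – 3 million cells/mL in well · Reagent – JC-1 fluorescent substrate · Compound – single test compound dose, 6.6 µM final · Timing – 10 min exposure at 25 °C with rotation, no wash · Detection – flow cytometry of retained JC-1 fluorescence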
ABCB1 block: human ABCB1 inhibition, ABCG2 as counter-screen; P08183; CCRF-Adr cells, JC-1 efflux, flow cytometry; inhibition, % at 6.6 µM; actives 0.067% (n = 190,000); AID 1326; in the data active = inhibition above about 40%;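 also: higher value means more JC-1 retained so stronger ABCB1 efflux block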
PKD1 inh: inhibitors of human PKD1 kinase. PKD1 kinase fluorescence polarization assay. inhibition, % (no concentration beside the values). actives 0.056% (n = 200,000). AID 797
Avidin bead fluor: compound fluoresces at 488/530 nm on avidin beads. actives 0.38% (n = 220,000). compound fluorescence 488/530 nm, flow cytometry; stronger effect = higher value. AID 1775. fluorescence (KMESF) at 10 µM; in the data active = fluorescence above about 47
Numbers stand for hits; i = inactive; nt = no result given. Many of the other results were omitted from the sample, so hits are more common in it than they were. Rule as the data show it, unless noted: active = inhibition above about 50%; inactive = the rest.

SMILES | L major viab | GSH fluor | ABCG2 block | ABCB1 block | PKD1 inh | Avidin bead fluor
Cn1c(=O)c2c(nc(NCCCN3CCOCC3)n2Cc2ccc(Cl)cc2)n(C)c1=O | 58 | nt | nt | nt | i | nt
CC1=Nc2ccccc2/C1=C/c1nc(-c2ccc(C)s2)oc1O | i | i | i | i | i | i
O=C(Cn1cnc2ccccc21)NCc1ccccc1 | i | i | i | i | i | 58
O=C(c1cccs1)N1CCc2c([nH]c3ccccc23)C1c1ccccn1 (centres undefined) | i | i | i | i | i | i
COc1c(F)c(F)c(C(=O)Nc2ccc(NC(=O)c3ccco3)cc2)c(F)c1F | 64 | i | i | i | i | i
CCN(CC)C(=O)CN1C(=O)COCC1=O | i | i | i | i | i | i
COc1c(C)cccc1C(=O)Nc1ccc(N2CCN(S(C)(=O)=O)CC2)cc1 | i | i | i | i | i | i
CCN1/C(=C/c2ccc3cc(C)ccc3[n+]2CC)Sc2cc(C)c(C)cc21 | 100 | i | i | i | i | i
CC(C)CCOC(=O)C[N+](C)(C)CCOC1CC2CCC1(C)C2(C)C (centres undefined) | 91 | i | i | i | i | i
COc1ccc(S(=O)(=O)NCCSCc2cccs2)cc1 | i | i | i | i | i | i
Fc1ccc(/C=C2\CCCC3=C2Nc2ncnn2C3c2ccc(F)cc2)cc1 (centres undefined) | 73 | i | i | i | i | i
CCOc1nc(C)cc(C)c1S(=O)(=O)c1cccc(C)c1 | i | i | i | i | i | i
COc1cc(S(=O)(=O)N2CCOCC2)ccc1NC(=O)CN1c2cccc3cccc(c23)S1(=O)=O | i | i | i | i | i | i
COCCNC(=S)N(CCc1c(C)[nH]c2ccc(F)cc12)Cc1cccs1 | i | i | i | i | i | nt
O=[N+]([O-])c1c(C(Cl)Cl)nn(-c2ccc(Cl)cc2)c1N1CCCCC1 | i | i | i | i | i | i
COc1cccc(CNCCSc2nnnn2C)c1OC | i | i | i | i | i | i
c1ccc(-c2cnn3c(-c4ccccc4)c(-c4ccccc4)nc3n2)cc1 | i | i | 172 | 43 | i | i
O=C(Cc1ccccc1)Nc1ccccc1N1CCN(c2ccccc2)CC1 | i | i | i | i | i | i
Cc1cc(OCCCn2cnc3ccccc3c2=O)ccc1[N+](=O)[O-] | 58.8 | i | i | i | i | i
COc1ccc(OC)c(-c2cc(C(=O)Nc3c(C)nn(Cc4ccccc4Cl)c3C)no2)c1 | 52.2 | i | i | i | i | i
Cn1c(=S)n(C)c2ccccc21 | i | i | i | i | i | 84
Cc1cccc(Nc2nc(NCc3ccco3)c3ccccc3n2)c1 | 100 | i | i | i | i | i
C=CCSc1nc2[nH]ncc2c(=O)[nH]1 | i | i | i | i | i | i
Cc1ccc(NC(=O)CSc2nccn2C)cc1S(=O)(=O)N1CCOCC1 | 57 | i | i | i | i | i
CC12CCC(C(=O)N(Cc3ccccc3)Cc3ccccc3)(OC1=O)C2(C)C (centres undefined) | 71.5 | i | i | i | i | i
SMILES | L major viab | GSH fluor | ABCG2 block | ABCB1 block | PKD1 inh | Avidin bead fluor
COc1cc(C(=O)Nc2ccc(Cl)c(C(F)(F)F)c2)cc(OC)c1OC | 80 | i | i | i | i | i
S=C(c1ccc(-c2cc(Cl)ccc2Cl)o1)N1CCCCC1 | 54.4 | i | i | i | i | i
COc1ccccc1N(C)S(=O)(=O)c1ccc(C(=O)NC2=NCCS2)cc1 | 95.9 | i | i | i | i | i
CCC(C)NCCOc1cccc(Br)c1 (centres undefined) | i | i | i | i | i | i
CCOC(=O)c1c(C)oc2c1c(C=NCC1CCCO1)c(O)c1ccccc12 (centres undefined) | 98 | i | i | i | i | i
CN(C)c1nc(OCCOC(=O)COc2ccc(Cl)cc2Cl)nc(N(C)C)n1 | i | i | i | i | i | i
O=C(c1ccco1)N1CCN(c2c([N+](=O)[O-])nn(-c3cccc(Cl)c3)[n+]2[O-])CC1 | i | i | i | i | i | i
O=C(N/N=C/c1ccc[nH]1)c1ccc([N+](=O)[O-])cc1 | 79 | i | i | i | i | i
Cc1ccc(NNC(=O)C(=O)N2CCCCC2)cc1 | 65.7 | i | i | i | i | i
CCCCCOc1ccc(CN2CCOCC2)cc1Cl | 86 | i | i | i | i | i
